According to paper PMC6859084 (Drug Design, Development and Therapy, 2019):
Read-outs that look alike come from different tables or passages of the source.

Tests used:
[1] = previously reported; cited from earlier work
[2] = Pharmacokinetics after single oral dose of FDC or loose combination; format: in vivo, human; settings: FDC to loose combination
Summary of the method: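 Healthy subjects, randomized open-label two-period crossover with 14-day washout, fasted overnight, single oral dose with 200 mL water. Heparinized blood drawn pre-dose to 72 h, centrifuged 1,800 rpm 8 min at 4°C, plasma mixed 1:1 with 5% formic acid, stored −70°C. LC-MS/MS (C18, positive ESI, MRM), validated 0.5–200 ng/mL. Non-compartmental parameters; log-transformed GMR from linear mixed-effects model.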

[3] = system: LDL-C; settings: cited from earlier work

Structure (SMILES): N[C@@H](CC(=O)N1CCc2c(nc(C(F)(F)F)nc2C(F)(F)F)C1)CN1CC(F)(F)CCC1=O [Gemigliptin]
- half-life [1]: 17 h
- AUClast Geometric Mean Ratio (90% CI) [2]: 1.02 (0.96–1.09)
- Cmax Geometric Mean Ratio (90% CI) [2]: 1.08 (0.99–1.18)

Structure (SMILES): CC(C)c1nc(N(C)S(C)(=O)=O)nc(-c2ccc(F)cc2)c1/C=C/[C@@H](O)C[C@@H](O)CC(=O)O [Rosuvastatin]
- AUClast Geometric Mean Ratio (90% CI) [2]: 1.02 (0.95–1.09)
- Cmax Geometric Mean Ratio (90% CI) [2]: 1.09 (0.96–1.22)
- LDL-C reduction ([3]; first week after rosuvastatin administration): 64%
- LDL-C reduction ([3]; second week after rosuvastatin administration): 90%
